# Data from ChEMBL document CHEMBL1123648, “Synthesis, chemical reactivity, and antileukemic activity of 5-substituted 6,7-bis(hydroxymethyl)pyrrolo[1,2-c]thiazole biscarbamates and the corresponding sulfoxides and sulfones” (1987).
# Assays:
# [1] = Antileukemic activity against Murine P388 lymphocytic leukemia, body weight difference of the test animals compared to control group A animals at a dose of 25 mg/kg; format: functional, Mus musculus; set-up: unit not given here
# Summary of the method: (§1)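 CD2F1 mice implanted intraperitoneally with ascitic fluid carrying ca. 1×10^6 P388 cells, under the NCI protocol. Dosing was intraperitoneal, starting 24 h after inoculation, then every 24 h for five doses in total. The body weight difference of treated mice is taken against untreated controls. Toxicity day survivors are the mice alive at day five out of those tested.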
# [2] = Antileukemic activity against Murine P388 lymphocytic leukemia, body weight difference of the test animals compared to control group A animals at a dose of 50 mg/kg; format: functional, Mus musculus; set-up: unit not given here; summary of the method: as §1
# [3] = Antileukemic activity against Murine P388 lymphocytic leukemia, body weight difference of the test animals compared to control group A animals at a dose of 100 mg/kg; format: functional, Mus musculus; set-up: unit not given here; summary of the method: as §1
# [4] = Antileukemic activity against Murine P388 lymphocytic leukemia, body weight difference of the test animals compared to control group A animals at a dose of 200 mg/kg; format: functional, Mus musculus; summary of the method: as §1
# [5] = Toxicity day survivors expressed as number of animals that survived to day five/ number of test animals under control group A at a dose of 400 mg/kg; 6 survived out of 6; format: functional, Mus musculus
# [6] = Toxicity day survivors expressed as number of animals that survived to day five/ number of test animals under control group A at a dose of 50 mg/kg; 6 survived out of 6; format: functional, Mus musculus
# [7] = Toxicity day survivors expressed as number of animals that survived to day five/ number of test animals under control group A at a dose of 100 mg/kg; 6 survived out of 6; format: functional, Mus musculus
# [8] = Toxicity day survivors expressed as number of animals that survived to day five/ number of test animals under control group A at a dose of 200 mg/kg; 6 survived out of 6; format: functional, Mus musculus
# [9] = Toxicity day survivors expressed as number of animals that survived to day five/ number of test animals under control group A at a dose of 25 mg/kg; 6 survived out of 6; format: functional, Mus musculus
# [10] = Percent increase in life span of test animals compared to untreated tumor-bearing control group A animals at a dose of 100 mg/kg; format: functional; conditions: Mus musculus
# [11] = Percent increase in life span of test animals compared to untreated tumor-bearing control group A animals at a dose of 200 mg/kg; format: functional; conditions: Mus musculus
# [12] = Percent increase in life span of test animals compared to untreated tumor-bearing control group A animals at a dose of 25 mg/kg; format: functional; conditions: Mus musculus
# [13] = Percent increase in life span of test animals compared to untreated tumor-bearing control group A animals at a dose of 400 mg/kg; format: functional; conditions: Mus musculus
# [14] = Percent increase in life span of test animals compared to untreated tumor-bearing control group A animals at a dose of 50 mg/kg; format: functional; conditions: Mus musculus
# [15] = Antileukemic activity against Murine P388 lymphocytic leukemia, body weight difference of the test animals compared to control group A animals at a dose of 400 mg/kg; format: functional, Mus musculus; summary of the method: as §1
# [16] = Toxicity day survivors expressed as number of animals that survived to day five/ number of test animals under control group A at a dose of 400 mg/kg; 3 survived out of 6; format: functional, Mus musculus
# P388 [17] = test: Log cell population relative to cell population at the beginning of treatment compared to control group A at a dose of 100 mg/kg; format: functional, Mus musculus
# P388 [18] = test: Log cell population relative to cell population at the beginning of treatment compared to control group A at a dose of 200 mg/kg; format: functional, Mus musculus
# P388 [19] = test: Log cell population relative to cell population at the beginning of treatment compared to control group A at a dose of 50 mg/kg; format: functional, Mus musculus
# [20] = Antileukemic activity against Murine P388 lymphocytic leukemia, body weight difference of the test animals compared to control group A animals at a dose of 6.25 mg/kg; format: functional, Mus musculus; summary of the method: as §1
# [21] = Antileukemic activity against Murine P388 lymphocytic leukemia, body weight difference of the test animals compared to control group A animals at a dose of 12.5 mg/kg; format: functional, Mus musculus; summary of the method: as §1
# [22] = Toxicity day survivors expressed as number of animals that survived to day five/ number of test animals under control group A at a dose of 50 mg/kg; 5 survived out of 6; format: functional, Mus musculus
# [23] = Toxicity day survivors expressed as number of animals that survived to day five/ number of test animals under control group A at a dose of 6.25 mg/kg; format: functional, Mus musculus
# [24] = Toxicity day survivors expressed as number of animals that survived to day five/ number of test animals under control group A at a dose of 100 mg/kg; 3 survived out of 6; format: functional, Mus musculus
# [25] = Toxicity day survivors expressed as number of animals that survived to day five/ number of test animals under control group A at a dose of 12.5 mg/kg; 6 survived out of 6; format: functional, Mus musculus
# [26] = Percent increase in life span of test animals compared to untreated tumor-bearing control group A animals at a dose of 12.5 mg/kg; format: functional; conditions: Mus musculus
# [27] = Percent increase in life span of test animals compared to untreated tumor-bearing control group A animals at a dose of 6.25 mg/kg; format: functional; conditions: Mus musculus
# P388 [28] = test: Log cell population relative to cell population at the beginning of treatment compared to control group A at a dose of 12.5 mg/kg; format: functional, Mus musculus
# P388 [29] = test: Log cell population relative to cell population at the beginning of treatment compared to control group A at a dose of 25 mg/kg; format: functional, Mus musculus
# P388 [30] = test: Log cell population relative to cell population at the beginning of treatment compared to control group A at a dose of 6.25 mg/kg; format: functional, Mus musculus
# [31] = Antileukemic activity against Murine P388 lymphocytic leukemia, body weight difference of the test animals compared to control group C animals at a dose of 100 mg/kg; format: functional, Mus musculus; set-up: unit not given here; summary of the method: as §1
# [32] = Antileukemic activity against Murine P388 lymphocytic leukemia, body weight difference of the test animals compared to control group C animals at a dose of 200 mg/kg; format: functional, Mus musculus; summary of the method: as §1
# [33] = Antileukemic activity against Murine P388 lymphocytic leukemia, body weight difference of the test animals compared to control group C animals at a dose of 25 mg/kg; format: functional, Mus musculus; summary of the method: as §1
# [34] = Antileukemic activity against Murine P388 lymphocytic leukemia, body weight difference of the test animals compared to control group C animals at a dose of 50 mg/kg; format: functional, Mus musculus; set-up: unit not given here; summary of the method: as §1
# [35] = Antileukemic activity against Murine P388 lymphocytic leukemia and toxicity day survivors expressed as number of animals that survived to day five/ number of test animals under control group C at a dose of 50 mg/kg; 6 survived out of 6; format: functional, Mus musculus
# [36] = Percent increase in life span of test animals compared to untreated tumor-bearing control group C animals at a dose of 100 mg/kg; format: functional; conditions: Mus musculus
# P388 [37] = test: Log cell population relative to cell population at the beginning of treatment compared to control group C at a dose of 100 mg/kg; format: functional, Mus musculus
# [38] = Percent increase in life span of test animals compared to untreated tumor-bearing control group C animals at a dose of 25 mg/kg; format: functional; conditions: Mus musculus
# [39] = Percent increase in life span of test animals compared to untreated tumor-bearing control group C animals at a dose of 50 mg/kg; format: functional; conditions: Mus musculus
# [40] = Toxicity day survivors expressed as number of animals that survived to day five/ number of test animals under control group C at a dose of 100 mg/kg; 6 survived out of 6; format: functional, Mus musculus
# [41] = Toxicity day survivors expressed as number of animals that survived to day five/ number of test animals under control group C at a dose of 200 mg/kg; 6 survived out of 6; format: functional, Mus musculus
# [42] = Toxicity day survivors expressed as number of animals that survived to day five/ number of test animals under control group C at a dose of 25 mg/kg; 6 survived out of 6; format: functional, Mus musculus
# P388 [43] = test: Log cell population relative to cell population at the beginning of treatment compared to control group C at a dose of 25 mg/kg; format: functional, Mus musculus
# P388 [44] = test: Log cell population relative to cell population at the beginning of treatment compared to control group C at a dose of 50 mg/kg; format: functional, Mus musculus
compound,measurement,setting,value
CC(C)NC(=O)OCc1c(COC(=O)NC(C)C)c(-c2ccc(Cl)c(Cl)c2)n2c1CSC2,BWD,[1],-1.3
same,BWD,[2],-1.3
same,BWD,[3],-0.9
same,BWD,[4],-1.7
same,TDS,[5],6
same,TDS,[6],6
same,TDS,[7],6
same,TDS,[8],6
same,TDS,[9],6
same,ILS at 100 mg/kg,[10],-13%
same,ILS at 200 mg/kg,[11],-12%
same,ILS at 25 mg/kg,[12],-9%
same,ILS at 400 mg/kg,[13],-11%
same,ILS at 50 mg/kg,[14],-12%
same,BWD,[15],-1.3
Cc1c(COC(=O)NC(C)C)c(COC(=O)NC(C)C)c2n1C[S+]([O-])C2 (stereo not given),BWD,[2],-0.6
same,BWD,[3],-0.1
same,BWD,[4],-2.6
same,TDS,[16],3
same,TDS,[6],6
same,TDS,[7],6
same,TDS,[8],6
same,ILS at 100 mg/kg,[10],32%
same,ILS at 200 mg/kg,[11],76%
same,ILS at 50 mg/kg,[14],26%
same,KE,P388 [17],-0.08
same,KE,P388 [18],3.94
same,KE,P388 [19],-0.69
same,BWD,[15],-4.5
Cc1c(COC(=O)NC(C)C)c(COC(=O)NC(C)C)c2n1CSC2,BWD,[1],1.9
same,BWD,[2],-3.5
same,BWD,[20],-1.3
same,BWD,[3],-4.9
same,BWD,[21],-1.9
same,TDS,[22],5
same,TDS,[23],6
same,TDS,[24],3
same,TDS,[25],6
same,TDS,[8],0
same,TDS,[9],6
same,ILS at 12.5 mg/kg,[26],42%
same,ILS at 25 mg/kg,[12],73%
same,ILS at 6.25 mg/kg,[27],54%
same,KE,P388 [28],0.4
same,KE,P388 [29],2.61
same,KE,P388 [30],1.27
CNC(=O)OCc1c(COC(=O)NC)c2n(c1C)CS(=O)(=O)C2,BWD,[31],-2.5
same,BWD,[32],-2.1
same,BWD,[33],0.3
same,BWD,[34],0.6
same,TDS,[35],6
same,ILS at 100 mg/kg,[36],104%
same,KE,P388 [37],0.33
same,ILS at 25 mg/kg,[38],22%
same,ILS at 50 mg/kg,[39],40%
same,TDS,[40],6
same,TDS,[41],6
same,TDS,[42],6
same,KE,P388 [43],-0.05
same,KE,P388 [44],0.03
